Results taken from ChEMBL document CHEMBL1148762, “Lysosome and HER3 (ErbB3) selective anticancer agent kahalalide F: semisynthetic modifications and antifungal lead-exploration studies” (J Med Chem, 2007).
Active and inactive are the calls of the source. No cut-off for these calls is given here.

Legend:
Fusarium oxysporum [1] = experiment: Antimicrobial activity against Fusarium oxysporum at 0.3 uM after 72 hrs by microtiter assay; assay type: functional
Method in brief: (§1)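 96-well microdilution broth assay with conidia (3 × 10^5 conidia/mL, harvested from 7-day PDA cultures and filtered) against F. oxysporum, F. proliferatum and F. solani at 0.3, 3 and 30 µM. Plates were held at 24 ± 1 °C under a 12 h photoperiod. Growth was read at 620 nm at 24, 48 and 72 h and reported as percent inhibition from mean absorbance with standard error.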

Fusarium proliferatum [2] = experiment: Antimicrobial activity against Fusarium proliferatum at 0.3 uM after 72 hrs by microtiter assay; assay type: functional; method in brief: as §1
Fusarium proliferatum [3] = experiment: Antimicrobial activity against Fusarium proliferatum at 30 uM after 72 hrs by microtiter assay; assay type: functional; method in brief: as §1
PC-3 = experiment: Cytotoxicity against human PC3 cells; assay type: functional
Method in brief: (§2)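 NCI Developmental Therapeutics Program cell panel. GI50 is the concentration that reduces growth of treated cells to half that of untreated controls. TGI is the concentration that completely halts growth.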

HT-29 = experiment: Cytotoxicity against human HT29 cells; assay type: functional; method in brief: as §2
Fusarium oxysporum [4] = experiment: Antimicrobial activity against Fusarium oxysporum at 30 uM after 72 hrs by microtiter assay; assay type: functional; method in brief: as §1
Fusarium proliferatum [5] = experiment: Antimicrobial activity against Fusarium proliferatum at 3 uM after 48 hrs by microtiter assay; assay type: functional; method in brief: as §1
[6] = tested on: Mycobacterium tuberculosis; experiment: Antibacterial activity against Mycobacterium tuberculosis H37Rv at 16 ug/mL by micro plate alamar blue assay; assay type: functional
Method in brief: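 M. tuberculosis H37Rv ATCC 27294 grown in BACTEC 12B medium; microplate Alamar blue assay (MABA). Primary screen at a single concentration of 16 µg/mL, read as percent inhibition.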

Fusarium solani [7] = experiment: Antimicrobial activity against Fusarium solani at 3 uM after 48 hrs by microtiter assay; assay type: functional; method in brief: as §1
Hs-578T = experiment: Cytotoxicity against human HS578T cells; assay type: functional; method in brief: as §2
SK-OV-3 = experiment: Cytotoxicity against human SK-OV3 cells; assay type: functional; method in brief: as §2
Fusarium solani [8] = experiment: Antimicrobial activity against Fusarium solani at 30 uM after 48 hrs by microtiter assay; assay type: functional; method in brief: as §1
Fusarium oxysporum [9] = experiment: Antimicrobial activity against Fusarium oxysporum at 0.3 uM after 48 hrs by microtiter assay; assay type: functional; method in brief: as §1
ACHN = experiment: Cytotoxicity against human ACHN cells; assay type: functional; method in brief: as §2
A549 = experiment: Cytotoxicity against human A549 cells; assay type: functional; method in brief: as §2
Fusarium solani [10] = experiment: Antimicrobial activity against Fusarium solani at 0.3 uM after 72 hrs by microtiter assay; assay type: functional; method in brief: as §1
Fusarium proliferatum [11] = experiment: Antimicrobial activity against Fusarium proliferatum at 3 uM after 72 hrs by microtiter assay; assay type: functional; method in brief: as §1
HCC 2998 = experiment: Cytotoxicity against human HCC2998 cells; assay type: functional; method in brief: as §2
Fusarium proliferatum [12] = experiment: Antimicrobial activity against Fusarium proliferatum at 0.3 uM after 48 hrs by microtiter assay; assay type: functional; method in brief: as §1
HCT-15 = experiment: Cytotoxicity against human HCT15 cells; assay type: functional; method in brief: as §2
NCI-H322M = experiment: Cytotoxicity against human NCI-H322M cells; assay type: functional; method in brief: as §2
DU-145 = experiment: Cytotoxicity against human DU145 cells; assay type: functional; method in brief: as §2
Fusarium oxysporum [13] = experiment: Antimicrobial activity against Fusarium oxysporum at 3 uM after 72 hrs by microtiter assay; assay type: functional; method in brief: as §1
Fusarium solani [14] = experiment: Antimicrobial activity against Fusarium solani at 30 uM after 72 hrs by microtiter assay; assay type: functional; method in brief: as §1
Fusarium solani [15] = experiment: Antimicrobial activity against Fusarium solani at 3 uM after 72 hrs by microtiter assay; assay type: functional; method in brief: as §1
RPMI-8226 = experiment: Cytotoxicity against human RPMI8226 cells; assay type: functional; method in brief: as §2
Fusarium oxysporum [16] = experiment: Antimicrobial activity against Fusarium oxysporum at 30 uM after 48 hrs by microtiter assay; assay type: functional; method in brief: as §1
COLO 205 = experiment: Cytotoxicity against human COLO205 cells; assay type: functional; method in brief: as §2
KM12 = experiment: Cytotoxicity against human KM12 cells; assay type: functional; method in brief: as §2
SNB-75 = experiment: Cytotoxicity against human SNB75 cells; assay type: functional; method in brief: as §2
Fusarium oxysporum [17] = experiment: Antimicrobial activity against Fusarium oxysporum at 3 uM after 48 hrs by microtiter assay; assay type: functional; method in brief: as §1
UACC-257 = experiment: Cytotoxicity against human UACC257 cells; assay type: functional; method in brief: as §2
T47D = experiment: Cytotoxicity against human T47D cells; assay type: functional; method in brief: as §2
Fusarium solani [18] = experiment: Antimicrobial activity against Fusarium solani at 0.3 uM after 48 hrs by microtiter assay; assay type: functional; method in brief: as §1
Fusarium proliferatum [19] = experiment: Antimicrobial activity against Fusarium proliferatum at 30 uM after 48 hrs by microtiter assay; assay type: functional; method in brief: as §1
Fusarium proliferatum [20] = experiment: Fungicidal activity against Fusarium proliferatum at 30 uM after 72 hrs by microtiter plate assay; assay type: functional, organism-based
Method in brief: (§3)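 After 72 h of microtiter broth exposure at 30 µM, 20 µL from each well was plated onto compound-free potato dextrose agar and incubated 3 days at 28 °C. No regrowth was scored fungicidal; regrowth was scored fungistatic.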

Fusarium oxysporum [21] = experiment: Fungistatic activity against Fusarium oxysporum at 30 uM after 72 hrs by microtiter plate assay; assay type: functional, organism-based
Method in brief: (§4)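 Conidia come from 7-day potato dextrose agar cultures, filtered and set photometrically (625 nm) to 3 × 10^5 conidia/mL. They are exposed to compound at 30 µM in 96-well microdilution broth at 24 ± 1 °C under a 12 h photoperiod. After 72 h, 20 µL per well is subcultured on drug-free potato dextrose agar at 28 °C for 3 days. No regrowth is scored fungicidal; regrowth is scored fungistatic.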

Fusarium solani [22] = experiment: Fungicidal activity against Fusarium solani at 30 uM after 72 hrs by microtiter assay; assay type: functional, organism-based; method in brief: as §3
Fusarium oxysporum [23] = experiment: Fungicidal activity against Fusarium oxysporum at 30 uM after 72 hrs by microtiter plate assay; assay type: functional, organism-based; method in brief: as §3
Fusarium proliferatum [24] = experiment: Fungistatic activity against Fusarium proliferatum at 30 uM after 72 hrs by microtiter plate assay; assay type: functional, organism-based; method in brief: as §4

C/C=C1\NC(=O)[C@H](Cc2ccccc2)NC(=O)[C@@H](C(C)C)NC(=O)[C@@H]([C@@H](C)CC)NC(=O)[C@H](NC(=O)[C@H](NC(=O)[C@H](CCCNC(=O)c2cc3ccc(N(CC)CC)cc3oc2=O)NC(=O)[C@H]2CCCN2C(=O)[C@H](NC(=O)[C@@H](NC(=O)[C@@H](NC(=O)[C@H](NC(=O)CCCC(C)C)C(C)C)[C@@H](C)O)C(C)C)C(C)C)[C@@H](C)CC)[C@@H](C)OC(=O)[C@H](C(C)C)NC1=O
inhibition at 0.3 µM (Fusarium oxysporum [1]): 0%
inhibition at 0.3 µM (Fusarium proliferatum [2]): 0%
inhibition at 30 µM (Fusarium proliferatum [3]): 0%
GI50 (PC-3): 3.7 µM
TGI (PC-3): 21.8 µM
GI50 (HT-29): 2.39 µM
TGI (HT-29): > 100 µM
inhibition at 30 µM (Fusarium oxysporum [4]): 0%
inhibition at 3 µM (Fusarium proliferatum [5]): 0%
inhibition at 16 µg/mL [6]: 46%
inhibition at 3 µM (Fusarium solani [7]): 0%
GI50 (Hs-578T): 3.03 µM
TGI (Hs-578T): > 100 µM
GI50 (SK-OV-3): 2.55 µM
TGI (SK-OV-3): 20.2 µM
inhibition at 30 µM (Fusarium solani [8]): 0%
inhibition at 0.3 µM (Fusarium oxysporum [9]): 0%
GI50 (ACHN): 26.4 µM
TGI (ACHN): 69.8 µM
GI50 (A549): 13.7 µM
TGI (A549): > 100 µM
inhibition at 0.3 µM (Fusarium solani [10]): 0%
inhibition at 3 µM (Fusarium proliferatum [11]): 0%
GI50 (HCC 2998): 2.27 µM
TGI (HCC 2998): 11.4 µM
inhibition at 0.3 µM (Fusarium proliferatum [12]): 0%
GI50 (HCT-15): 0.964 µM
TGI (HCT-15): 17.7 µM
GI50 (NCI-H322M): 0.165 µM
TGI (NCI-H322M): 0.49 µM
GI50 (DU-145): 0.33 µM
TGI (DU-145): 1.83 µM
inhibition at 3 µM (Fusarium oxysporum [13]): 0%
inhibition at 30 µM (Fusarium solani [14]): 0%
inhibition at 3 µM (Fusarium solani [15]): 0%
GI50 (RPMI-8226): 40.1 µM
TGI (RPMI-8226): > 100 µM
inhibition at 30 µM (Fusarium oxysporum [16]): 0%
GI50 (COLO 205): 4.52 µM
TGI (COLO 205): > 100 µM
GI50 (KM12): 0.413 µM
TGI (KM12): 3.07 µM
GI50 (SNB-75): 2.11 µM
TGI (SNB-75): 6.87 µM
inhibition at 3 µM (Fusarium oxysporum [17]): 0%
GI50 (UACC-257): > 100 µM
TGI (UACC-257): > 100 µM
GI50 (T47D): 0.518 µM
TGI (T47D): 2.83 µM
inhibition at 0.3 µM (Fusarium solani [18]): 0%
inhibition at 30 µM (Fusarium proliferatum [19]): 0%

C/C=C1\NC(=O)[C@H](Cc2ccccc2)NC(=O)[C@@H](C(C)C)NC(=O)[C@@H]([C@@H](C)CC)NC(=O)[C@H](NC(=O)[C@H](NC(=O)[C@H](CCCNCc2ccncc2)NC(=O)[C@H]2CCCN2C(=O)[C@@H](NC(=O)[C@H](NC(=O)[C@H](NC(=O)[C@@H](NC(=O)CCCC(C)C)C(C)C)[C@H](C)O)C(C)C)C(C)C)[C@@H](C)CC)[C@@H](C)OC(=O)[C@H](C(C)C)NC1=O
Activity (Fusarium proliferatum [20]): Active
Activity (Fusarium oxysporum [21]): Active
Activity (Fusarium solani [22]): Active

C/C=C1\NC(=O)[C@H](Cc2ccccc2)NC(=O)[C@@H](C(C)C)NC(=O)[C@@H]([C@@H](C)CC)NC(=O)[C@H](NC(=O)[C@H](NC(=O)[C@H](CCCNCc2cccs2)NC(=O)[C@H]2CCCN2C(=O)[C@@H](NC(=O)[C@H](NC(=O)[C@H](NC(=O)[C@@H](NC(=O)CCCC(C)C)C(C)C)[C@H](C)O)C(C)C)C(C)C)[C@@H](C)CC)[C@@H](C)OC(=O)[C@H](C(C)C)NC1=O
Activity (Fusarium oxysporum [23]): Active
Activity (Fusarium solani [22]): Active
Activity (Fusarium proliferatum [24]): Active
